Screening data from PubChem.
Rows were chosen to be rich in hits. Some 1.5% of all compounds tested hit in one or more screens of this group.
EBI2 antag: antagonists of human EBI2 receptor; inhibition, % at 5 µM; EBI2 beta-arrestin recruitment, luminescence, 7a,25-OHC stimulated; hit rate 0.81% among 360,000; P32249; in the data active = inhibition above about 38%;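 also: enzyme fragment complementation signal reports receptor beta-arrestin coupling in cells; 0% = agonist plus DMSO wells and 100% = wells without agonist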
APJ antagonist: antagonists of human APJ apelin receptor; CHO-K1 APJ beta-arrestin complementation, luminescence; inhibition, % at 20 µM; AID 2521; P35414; hit rate 0.32% among 330,000;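 active = inhibition above about 40% at 20 µM, limit read from the data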;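 also: cells challenged with 10 nM apelin-13 agonist together with compound; plate controls were apelin-13 plus DMSO wells for no effect and DMSO wells lacking apelin-13 for full effect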
Target sequence (P35414 whole entry, looked up): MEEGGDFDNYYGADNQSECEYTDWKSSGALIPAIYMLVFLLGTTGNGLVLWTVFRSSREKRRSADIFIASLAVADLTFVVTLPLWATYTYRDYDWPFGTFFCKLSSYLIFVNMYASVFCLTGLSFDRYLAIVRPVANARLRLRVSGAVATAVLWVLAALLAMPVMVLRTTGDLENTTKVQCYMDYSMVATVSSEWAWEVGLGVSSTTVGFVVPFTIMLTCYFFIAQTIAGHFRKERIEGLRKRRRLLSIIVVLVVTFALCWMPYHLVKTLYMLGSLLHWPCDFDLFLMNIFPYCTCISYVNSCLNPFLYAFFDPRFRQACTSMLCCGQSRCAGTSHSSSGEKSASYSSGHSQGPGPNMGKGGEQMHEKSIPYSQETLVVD
CCR6 antagonist: blocks CCL20-driven beta-arrestin recruitment at human CCR6; inhibition, % at 20 µM; hit rate 0.49% among 340,000; CHO-K1 CCR6 PathHunter beta-arrestin, luminescence, CCL20-stimulated; AID 493098;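 active = compounds whose inhibition of the agonist-driven luminescence signal at 20 µM reaches about 50%, limit read from the data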;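 also: cells stimulated with CCL20 at 14 nM final; plate controls were DMSO with CCL20 for no effect and DMSO without agonist for full effect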
CXCR6 block: CXCR6 (human) receptor inhibition; O00574; CHO-K1 PathHunter CXCR6 beta-arrestin, luminescence; inhibition, % at 20 µM; hit rate 0.36% among 360,000; in the data active = inhibition above about 34%, passing the limit was not always enough;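 also: antagonist mode with CXCL16 agonist at 10 nM final; 0% = 10 nM CXCL16 with DMSO and 100% = unstimulated wells without agonist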
Target sequence (O00574 whole entry, looked up): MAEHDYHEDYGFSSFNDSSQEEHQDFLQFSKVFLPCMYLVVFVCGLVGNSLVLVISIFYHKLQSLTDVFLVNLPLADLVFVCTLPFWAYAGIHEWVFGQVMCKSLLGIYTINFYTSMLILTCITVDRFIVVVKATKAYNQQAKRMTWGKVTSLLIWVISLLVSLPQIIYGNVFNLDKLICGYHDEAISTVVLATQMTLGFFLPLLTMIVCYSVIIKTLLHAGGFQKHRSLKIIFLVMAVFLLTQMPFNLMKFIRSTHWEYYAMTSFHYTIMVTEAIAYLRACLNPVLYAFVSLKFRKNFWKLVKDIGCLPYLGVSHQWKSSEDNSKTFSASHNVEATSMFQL
APJ ag: APJ receptor agonism; activation, % at 20 µM; hit rate 0.11% among 330,000; CHO-K1 APJ PathHunter beta-arrestin, luminescence; 0% DMSO wells, 100% apelin; P35414;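 active = activation more than six SD over the plate average, tested at 20 µM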;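 also: 0% = DMSO alone and 100% = apelin-13 at 10 nM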
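Assay system: CHO-K1 cells stably expressing ProLink-tagged human APJ and arrestin–beta-gal acceptor. Compound dosing: 20 µM single point, 1% DMSO. Times: 16-18 h seeding, 90 min dark compound exposure, 60 min detection. Detection: beta-gal luminescence. Evaluation: APJ–arrestin association signal. Controls: negative DMSO alone, positive Apelin-13 at 10 nM.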
EBI2 conf: confirmation of human EBI2 receptor antagonists. inhibition, % at 5 µM. AID 651997. EBI2 beta-arrestin luminescence, 7a,25-OHC antagonism. hit rate 29% among 2,400. shares compounds with EBI2 antag;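 active = inhibition of at least 50%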
EBI2 agonist: counter-screen for EBI2 antagonists: EBI2 agonist activity; EBI2-expressing cells, agonist mode, luminescence, 60 min; 0% vehicle, 100% 7α,25-dihydroxycholesterol control; activation, % at 5 µM; shares compounds with EBI2 antag; 2,400 tested, under 10 active; AID 652000;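 active = activation of at least 50%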
bGal cs: counter-screen for EBI2 antagonists: E. coli beta-galactosidase inhibition; shares compounds with EBI2 antag; inhibition, % at 5 µM; purified beta-galactosidase, luminescent Galacton Star, 15 min; AID 652176; hit rate 1% among 2,400;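 active = replicate-average signal at least 3 plate SD below neutral wells, shown as high inhibition, flagging enzyme-inhibiting false positives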;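 also: 0% = DMSO wells with enzyme and 100% = wells lacking enzyme; higher means stronger loss of beta-gal luminescence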
Numbers without * were called inactive; x = not tested or not shown; ! = a repeat was not active.

SMILES | EBI2 antag | APJ antagonist | CCR6 antagonist | CXCR6 block | APJ ag | EBI2 conf | EBI2 agonist | bGal cs
COc1ccc(O)cc1CN1CCN(c2ncc(Cc3ccccc3)cn2)CC1 | -4.4 | x | x | x | x | x | x | x
Cc1ccc(NC(=O)c2ccc(OCc3c(C)noc3C)cc2)cc1C | 53.0* | -4.8 | 4.9 | -15.9 | -2.7 | 29.4 | 0.4 | -1.2
CC1CCN(C(=O)c2cc3c(ccc4ccccc43)o2)CC1 | 81.8* | -20.3 | 31.3 | 5.2 | -5.8 | 61.8* | 0.3 | -4.9
CCOC(=O)C1CCCN(C(=O)c2ccc(S(=O)(=O)Nc3ccccc3OC)cc2)C1 (stereo unspecified) | -1.7 | 11.8 | 1.3 | 4.0 | -1.2 | x | x | x
CCOC(=O)N1CCN(C(=S)NC(=O)/C=C/c2ccc(C)cc2)CC1 | 83.3* | 10.2 | 11.7 | -0.7 | -7.4 | 48.4 | 0.1 | 7.4
O=C1c2cnc3nc(SCc4cccc(Cl)c4)nn3c2CC2c3ccccc3CCN12 (stereo unspecified) | 41.7* | 22.1 | 23.3 | 15.7 | -7.4 | 24.1 | -4.3 | -6.8
O=S(=O)(/N=C/c1c(O)ccc2ccccc12)c1cccs1 | x | -6.2 | x | x | -0.2 | x | x | x
COc1ccc(NC(=O)C2(C)CCN2Cc2csc3ccccc23)cc1OC (stereo unspecified) | 2.6 | x | x | 1.2 | x | x | x | x
O=C(c1cc2ccccc2o1)N1CCN(c2cccc(Cl)c2)CC1 | 54.3* | 2.0 | 22.4 | 5.7 | -0.2 | 57.7* | 0.8 | 1.4
CCc1nc2ccc(C(=O)Nc3cc(-c4ccccc4)ccc3OC)cn2c1N(C)CCCc1ccccc1 | 26.7 | x | x | 14.3 | x | x | x | x
Cn1c2ccccc2c2cc([N+](=O)[O-])ccc21 | 3.9 | 9.1 | 3.6 | 8.6 | -2.5 | x | x | x
COc1cc2c(cc1OC)C(CNC(=O)C=Cc1cc(OC)c(OC)c(OC)c1)C2 (stereo unspecified) | 50.0* | x | x | -3.3 | x | 31.5 | 0.6 | 3.5
CCCC(NC(=O)c1c(C)noc1C)C12CC3CC(CC(C3)C1)C2 (stereo unspecified) | 6.3 | 2.2 | -2.4 | 0.4 | -2.3 | x | x | x
COc1cc(C(=O)NCCOc2ccc(Cl)cc2)ccc1OCc1c(C)noc1C | 71.9* | 2.9 | 8.2 | 7.7 | 2.8 | 56.0* | 0.2 | -2.6
COc1cccc(OCC(O)CN2CCN(C(c3ccccc3)c3ccccc3)CC2)c1 (stereo unspecified) | 37.9* | -15.3 | -0.4 | -0.4 | 0.5 | 16.4 | -0.7 | -10.7
CCc1ccc(N2CC(C(=O)Nc3ccc(S(=O)(=O)N4CCOCC4)cc3)CC2=O)cc1 (stereo unspecified) | 52.3* | -6.8 | 14.7 | -5.7 | -1.8 | 43.0 | -0.4 | 7.1
COC(=O)c1cc2ccsc2n1Cc1ccccc1F | 2.4 | -13.1 | 17.3 | 0.4 | -3.8 | x | x | x
O=C(CCC1CCCCC1)Nc1nncs1 | -1.5 | 23.3 | -0.9 | 4.0 | -2.8 | x | x | x
CCN1CCN(CCCN(Cc2cccs2)C(=S)Nc2ccccc2C)CC1 | -10.4 | -21.0 | 7.4 | -2.6 | -1.4 | x | x | x
CCOC(=O)N1CCN(C(=O)c2cc3cc(Cl)ccc3[nH]2)CC1 | 93.0* | -3.4 | -1.6 | -2.6 | -1.2 | 73.5* | 0.8 | 4.4
CCOC(=O)C1(CC2CCCCO2)CCN(C(=O)Nc2cccc(SC)c2)CC1 (stereo unspecified) | 25.7 | 5.3 | 7.3 | 0.4 | 0.2 | x | x | x
Cc1cc(C)c(S(=O)(=O)N2CCN(C(=O)c3ccc(-n4cncn4)c([N+](=O)[O-])c3)CC2)c(C)c1 | 72.3* | -57.4 | -2.6 | -10.5 | 5.2 | 34.6 | -0.9 | -7.5
CCOC(=O)c1ccc(NC(=O)NC(C)C2CCCO2)cc1 (stereo unspecified) | 1.3 | -3.7 | -0.5 | 0.0 | -2.2 | x | x | x
CN(CC(=O)Nc1ccccc1C(=O)NC1CC1)Cc1ccc(N(C)C)cc1 | -5.9 | -12.8 | 8.8 | 1.0 | -3.8 | x | x | x
O=S(=O)(NNc1ncc(C(F)(F)F)cc1Cl)c1ccc(F)cc1F | -4.9 | 29.8 | -16.3 | -3.2 | -0.2 | x | x | x
SMILES | EBI2 antag | APJ antagonist | CCR6 antagonist | CXCR6 block | APJ ag | EBI2 conf | EBI2 agonist | bGal cs
CCCCC(=O)N(C)c1c(CC)nc2c(OCC(=O)N(C)C)cccn12 | 2.6 | x | x | -2.5 | x | x | x | x
O=C(c1cccc(C(=O)N2CCN(c3ccccc3F)CC2)c1)N1CCN(c2ccccc2F)CC1 | -2.9 | -14.2 | -2.8 | 6.0 | 4.0 | x | x | x
COc1ccccc1-c1cccc(-c2nc(C(=O)Nc3nccs3)cc3c2[C@@H](CCO)N(C(=O)CC2CC2)C3)c1 | 10.7 | x | x | -5.9 | x | x | x | x
CCNC(=O)N(C)C[C@H]1N[C@@](CC)(C(=O)OC)[C@H]2C(=O)N(C)C(=O)[C@@H]12 | -8.7 | -11.1 | -9.7 | -8.0 | 5.9 | x | x | x
CCCCCCSc1ccc(-c2nc3ccc(C)cn3c2NCc2ccccc2)cc1OC | 72.1* | -3.0 | 42.6 | 20.0 | -8.7 | 44.0 | 1.4 | 2.5
O=C(/C=C/c1ccc(Cl)cc1)NCCSc1ccccc1 | 59.7* | 8.5 | 15.5 | 2.6 | -6.6 | 30.6 | 0.6 | -9.5
COc1ccc(C2=NOC(Cn3nc(C(=O)NCc4ccc(C)cc4)cc3-c3ccccc3)C2)cc1 (stereo unspecified) | 44.0* | 10.1 | 12.5 | 3.1 | 13.1 | 39.1 | -1.2 | -9.0
CCCCNc1c(-c2ccc(SC3CCCCC3)c(OC)c2)nc2ccc(C)cn12 | 52.5* | 6.0 | 14.2 | -0.6 | -0.7 | 54.9*! | 2.6 | 2.6
CCOC(=O)c1ccc(-n2cnc(-c3ccc([N+](=O)[O-])cc3)c2)cc1 | 49.9* | x | x | -3.6 | x | 20.0 | 0.1 | 7.5
O=C(COc1ccc([N+](=O)[O-])cc1)N1CCN(c2nnc(-c3ccccc3)c3ccccc23)CC1 | 68.1* | 11.2 | 6.0 | 11.2 | -1.6 | 35.6 | -0.6 | 12.6
COc1ccc(C2=NN(C(=O)CSc3ncccn3)C(c3ccc(OC)cc3)C2)cc1 (stereo unspecified) | 4.2 | -9.3 | 19.8 | 0.8 | 1.0 | x | x | x
COc1ccc(N2CC(C(=O)Nc3ccc(S(=O)(=O)N4CCCCC4)cc3)CC2=O)cc1 (stereo unspecified) | 75.1* | -13.2 | 16.2 | 0.8 | -2.1 | 56.5* | 1.0 | 0.1
Cc1cc(Cl)c2oc(C(=O)N3CCN(C(=O)c4ccco4)CC3)c(C)c2c1 | 44.4* | -41.6 | 7.8 | 1.4 | 3.2 | 19.9 | -1.6 | -7.2
Cc1c(C(=O)N2CCN(C/C=C/c3ccccc3)CC2)oc2c(F)cccc12 | 32.1 | -8.1 | 12.9 | 3.4 | -4.1 | x | x | x
COc1ccccc1NC(=S)NC1CCC(CC2CCC(NC(=S)Nc3ccccc3OC)CC2)CC1 (stereo unspecified) | 1.9 | 20.6 | 20.7 | -8.1 | -1.5 | x | x | x
COc1ccc(/C=C/C(=O)N2CCN(S(=O)(=O)c3ccccc3)CC2)cc1OC | 45.7* | -14.8 | 0.0 | -5.1 | -3.4 | 19.6 | 1.2 | 3.7
